From publication PMC2289302 (The Journal of Cell Biology, 1992)

Experiments:
[1] = target: LDV peptide-RSA conjugate (human); assay: cell adhesion assay
A375 melanoma cells = format: cell-based, human; conditions: 5 ug/ml peptide, no activation, Figs. 2 and 3
Summary of the method: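 Surfaces coated at 5 ug/ml with plasma fibronectin or with synthetic peptides, each carrying an NH2-terminal cysteine on a gly-gly-gly tail and conjugated to SMCC-derivatized RSA. Human melanoma A375 cells were left to adhere for 1 h. Nonadherent cells were washed off. Adherent monolayers were photographed under phase contrast on an inverted microscope to judge adhesion and spreading.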

alpha 4 beta 1 integrin = alpha 4 beta 1 integrin (human (endogenous in Jurkat, Ramos, …, UniProt P13612;P05556)); assay: cell adhesion assay

## alpha 4 beta 1 integrin (from UniProt P13612;P05556) (receptor)
[1]
  molar concentration of peptide conjugate required for 50% adhesion: > 2000

## rsa-EILDVPST
A375 melanoma cells
  adhesion of A375 melanoma cells to coated surface, in words: able to support the adhesion

## EILDV [EILDV peptide]
Alpha 4 beta 1 integrin
  IC50: 660 µM

## DELPQLVTLPHPN [A13 peptide]
Alpha 4 beta 1 integrin
  IC50: > 1000 µM

## LHGPEILDVPST [B12 peptide]
Alpha 4 beta 1 integrin
  IC50: 400 µM

## GPEILDVPST [GPEILDVPST peptide]
Alpha 4 beta 1 integrin
  IC50: 450 µM
